Experimental data pooled from the literature.
Protocols differ between the studies behind these lines.
Target: Aurora kinase C (AURKC, Homo sapiens, UniProt Q9UQB9)

N#CCCc1ccc2c(c1)-c1[nH]c3ccc([N+](=O)[O-])cc3c1CC(=O)N2  remaining signal (cell-free assay; 0.5 µM): 83.6%
CN(C)C(=O)Cn1cc(-c2nc([C@@](C)(c3ccc(-c4cnc(N)nc4)cc3)C3CC3)no2)cn1  remaining binding (cell-free assay; competition with immobilised ligand; 1 µM): 100%
O=c1cc(-c2cccc3c2Sc2ccccc2S3)oc(N2CCOCC2)c1  remaining activity (enzyme activity; inhibitor; 0.5 µM): 84.9%
CNc1cccc2cc(C(=O)Nc3ccc(C(=O)O)cc3)c(=O)[nH]c12  inhibition (enzyme activity; inhibitor; 10 µM): -7.3%
CC(C)(O)[C@H]1CC[C@H](Nc2ccc3ncc(-c4cccc(C(F)(F)F)c4)n3n2)CC1  remaining activity (enzyme activity; inhibitor; 1 µM): 88.5%
CC/C(=N\NC(=O)NCc1cccc(O)c1)c1ccc(O)c(C)c1O  inhibition (enzyme activity; inhibitor; 0.1 µM): 2.5%
O=c1c2ccccc2[nH]c(=S)n1CCN1CCC(=C(c2ccc(F)cc2)c2ccc(F)cc2)CC1  remaining activity (enzyme activity; inhibitor; 0.5 µM): 99.4%
Cc1ccc(NC(=O)c2ccc(C)c(C(F)(F)F)c2)cc1C#Cc1nn(C2CCC(O)CC2)c2ncnc(N)c12 (centres unmarked)  remaining signal (cell-free assay; 10 µM): 101%
CCC(=N\O)/C(C)=C/c1ccc(F)cc1  remaining binding (cell-free assay; competition with immobilised ligand; 1 µM): 80%
CC(C)(C)c1nc(-c2cccc(NS(=O)(=O)c3c(F)cccc3F)c2F)c(-c2ccnc(N)n2)s1  remaining activity (enzyme activity; inhibitor; radiometric; 1 µM): 92%
Cc1cc(NC(=O)c2cccc3cc(-c4cccc5[nH]nc(N)c45)ccc23)ccc1F  activity vs control (enzyme activity; inhibitor; 0.1 µM): 83%
CCCCN(CCCC)C(=O)CN1C[C@H](c2cc(OC)c3c(c2)OCO3)[C@@H](C(=O)O)[C@@H]1CC(C)(C)CCC  remaining binding (cell-free assay; competition with immobilised ligand; 1 µM): 100%
COc1cc2ncnc(Nc3ccc(Oc4ccccc4)c(C)c3C)c2cc1OC  inhibition (enzyme activity; inhibitor; 1 µM): 5%
CC(=O)N1CCC(c2ccc(C(=O)NC3=NCCN3)cc2C(F)(F)F)CC1  remaining binding (cell-free assay; competition with immobilised ligand; 1 µM): 100%
C=CC(=O)Nc1cc(Nc2nccc(Nc3cc(Cl)c(F)cc3C(C)(C)O)n2)c(OC)cc1N1CC[C@@H](N(C)C)C1  inhibition (enzyme activity; inhibitor; 1 µM): 6%
CN1CC(Oc2cnc(C#N)cc2-c2ccn3nc(NC(=O)C4CC4)cc3c2)C1  inhibition (enzyme activity; inhibitor; 1 µM): 3%
CC1=C(C#N)[C@@H](c2ccc3[nH]nc(C)c3c2)C(C#N)=C(c2ccc(Cl)cc2)N1  remaining binding (cell-free assay; competition with immobilised ligand; 1 µM): 100%
Cc1sc(C(=O)NC2COC2)cc1-n1cc(NC(=O)Nc2c(F)cccc2Cl)cn1  remaining activity (enzyme activity; inhibitor; 10 µM): 104%
CCC(=O)N[C@@H]1CC[C@H](C(=O)N(C)c2ccc(-c3nc4ccccc4o3)cc2)C1  remaining binding (cell-free assay; competition with immobilised ligand; 1 µM): 100%
CCN(CC)CCNC(=O)c1c(C)[nH]c(/C=C2\C(=O)Nc3ccc(Cl)cc32)c1C  remaining activity (enzyme activity; inhibitor; 0.5 µM): 74.7%
